VLA-4 inh: inhibition in human VLA-4 binding assay, primary screen, VLA-4 allosteric modulator project, MLPCN library, flow cytometry, VLA-4 expressing cells | 0.2% of 330,000 active | ligand binding flow cytometry | Integrin alpha-4 (Homo sapiens), P13612 | inhibition, % (about 7 µM as worked out from the volumes in the protocol) | AID 2557, 2010; in the data active = inhibition above about 50%
proCasp7 act: procaspase-7 activators, primary screen, counter-screen for procaspase-3 activator project, biochemical, absorbance, HTS, human | Caspase-7 (Homo sapiens), P55210 | recombinant procaspase-7, Ac-DEVD-pNA absorbance 405 nm; D23A/D198A/D206A triple mutant, cannot self-cleave; scale: DMSO 0, 5 µM enzyme 100 | activation, % at 8.5 µM | 0.093% of 330,000 active | AID 463210, 2010;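 active = percent activation above the screen-wide mean plus 3 SD, cut at about 25% in these data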
Target sequence (P55210 whole entry D23A/D198A/D206A): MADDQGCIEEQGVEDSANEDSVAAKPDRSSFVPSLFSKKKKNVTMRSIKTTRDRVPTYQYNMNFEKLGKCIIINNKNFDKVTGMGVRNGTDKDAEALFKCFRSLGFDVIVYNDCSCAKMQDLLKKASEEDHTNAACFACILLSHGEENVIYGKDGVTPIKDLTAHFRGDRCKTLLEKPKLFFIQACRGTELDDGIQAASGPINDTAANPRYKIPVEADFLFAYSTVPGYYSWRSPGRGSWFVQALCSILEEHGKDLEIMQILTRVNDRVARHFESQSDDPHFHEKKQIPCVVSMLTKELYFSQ
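Assay system: Uncleavable procaspase-7 mutant enzyme | Input: 2 µM procaspase-7 mutant as dispensed | Timing: 1 h compound preincubation, 2 h substrate cleavage, 25 °C | Repeats: One well per compound | Control set: DMSO wells as 0%, DMSO with 5 µM added PC-7 as 100% | Technique: Epi-absorbance of released pNA at 405 nm, two timepoints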
JMJD2C inh: inhibitors of GASC-1 histone demethylase, primary screen, biochemical, fluorescence, DELFIA europium. GST-JMJD2C(1-420) H3K9me3 demethylation. inhibition, % at 2.35 µM. 0.069% of 330,000 active;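 active = more than half of a compound's replicate wells show inhibition beyond 50%, single wells judged on their own value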;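 also: signal counts dimethyl H3K9 product captured on neutravidin plate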
Target sequence (Q9H3R0 1-420 limits assumed): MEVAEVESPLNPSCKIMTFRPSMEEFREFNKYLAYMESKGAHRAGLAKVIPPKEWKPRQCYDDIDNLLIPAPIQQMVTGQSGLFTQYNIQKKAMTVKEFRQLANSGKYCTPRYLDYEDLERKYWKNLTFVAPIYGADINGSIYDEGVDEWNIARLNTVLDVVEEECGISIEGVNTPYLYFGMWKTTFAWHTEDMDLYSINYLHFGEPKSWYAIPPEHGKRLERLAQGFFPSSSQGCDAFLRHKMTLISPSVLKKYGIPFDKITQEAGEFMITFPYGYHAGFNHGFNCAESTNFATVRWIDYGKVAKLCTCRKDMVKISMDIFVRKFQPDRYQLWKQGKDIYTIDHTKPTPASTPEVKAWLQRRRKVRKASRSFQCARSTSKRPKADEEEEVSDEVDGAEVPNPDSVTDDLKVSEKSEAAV
procasp3 activ: activators of human procaspase-3 D3A mutant, primary screen, biochemical, absorbance, PC-3 D3A mutant, single concentration; Caspase-3 (Homo sapiens), P42574; recombinant procaspase-3 D3A, Ac-DEVD-pNA absorbance 405 nm; activation, % at 8.5 µM; 0.11% of 330,000 active; AID 463141, 2010;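 active = activation above the mean of all tested compounds plus 3 SD, cut at about 21% in these data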
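material = Procaspase-3 D3A mutant | probe or stimulus = Ac-DEVD-pNA | compound = single dose, 8.5 µM nominal compound, 0.8% DMSO | timing = 1 h preincubation, 2 h reaction | measured by = 405 nm absorbance of p-nitroaniline, reads at 0 and 120 min | benchmarks = DMSO-only low control, 5 µM PC-3 D3A high control | repeats = singlicate, each compound tested once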
GRK2 inh: compounds blocking aptamer binding on GRK2 – biochemical, human GRK2, bead flow cytometry, HTS, primary screen; Beta-adrenergic receptor kinase 1 (Homo sapiens), P25098; FAM-aptamer displacement from GRK2; inhibition of aptamer binding, % at 10 µM; 0.59% of 330,000 active; AID 488847, 2010;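 active = inhibition of aptamer binding above 40%, roughly 3 SD of noise, on plates passing a quality check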;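 also: median bead fluorescence of bound FAM aptamer so fluorescent compounds give negative values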
Hep lipid drop: inhibitors of hepatocyte lipid droplet formation, primary screen, imaging, high-throughput imaging, BODIPY stain | AID 1656, 2009 | inhibition, % at 6.5 µM | AML12 mouse hepatocytes, oleate lipid droplets | 0.4% of 240,000 active;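 active = lipid droplet intensity inhibited by at least 50%, with more than 500 cells counted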
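material = mouse AML12 hepatocyte cell line, fixed after treatment | also added = 100 µM oleic acid challenge | doses = compound at 6.5 µM only | schedule = overnight exposure | technique = Image-based BODIPY and DAPI two-channel analysis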
Lipid drop inh: hepatocyte lipid droplet accumulation inhibitors, confirmation, imaging, AML12 mouse hepatocytes, single concentration, high-content; shares compounds with Hep lipid drop; BODIPY lipid droplet imaging; droplets induced with 100 µM oleic acid; inhibition, % at 5.2 µM; 65% of 870 active;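 active = inhibition of lipid droplet metric at least 50%, with more than 300 cells in each of four replicates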
AML12 tox img: AML12 hepatocyte cytotoxicity, counter-screen for hepatic lipid droplet formation project, imaging, DAPI nuclear morphology imaging. z-score at 5 µM. 3% of 870 active. AML12 mouse hepatocytes; active compounds read high; cells fed 100 µM oleate overnight. shares compounds with Hep lipid drop; in the data active = z-score above about 6.3;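 also: compound exposure lasted overnight at 37 °C before fixation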
AML12 tox conf: AML12 hepatocyte cytotoxicity, confirmation, cytotoxicity control for hepatic lipid droplet formation project, cell-based, single concentration; shares compounds with Hep lipid drop; AML12 mouse hepatocyte viability, ATP luminescence; cells loaded with 100 µM oleic acid; cytotoxicity, % at 50 µM; 530 tested, under 10 active; AID 463219, 2010;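 active = cytotoxicity above 50% in each of four replicates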;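 also: compound exposure lasted overnight at 37 °C before the ATP read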
Of the large screens only hits and unclear results are named; the others gave an inactive call (follow-up assays come after a bar, where shown). A selection: hits, their analogues and other compounds. The true share with any hit is near 1.3%.

O=C1c2ccccc2C2=Nc3ccccc3SC(c3cccc(F)c3)C12 (stereo unspecified)	Hep lipid drop 65.6 | Lipid drop inh inactive | AML12 tox img 8.8
CC(C)C(=O)N1CCC(n2nccc2NC(=O)CCOc2ccccc2)CC1	none (no result: proCasp7 act, procasp3 activ)
C=CCC(=O)N1CCC(n2nccc2NC(=O)CCOc2ccccc2)CC1	Hep lipid drop 61.2 | Lipid drop inh inactive | AML12 tox img inactive
Cc1ccc(C(=O)Nc2ccncc2)c(C)c1	none
CCOc1ccc(NS(=O)(=O)c2ccc(C(=O)N(CC)CC(=O)NCc3cccs3)cc2)cc1	Hep lipid drop 77.8 | Lipid drop inh 98.1 | AML12 tox img inactive | AML12 tox conf inactive
COc1cc(C(=O)OCC(=O)Nc2c(F)cccc2F)cc(OC)c1C	none
Cc1ccc(C(=O)NCCc2nc3ccccc3[nH]2)cc1[N+](=O)[O-]	Hep lipid drop 82.4 | Lipid drop inh 94.2 | AML12 tox img inactive | AML12 tox conf inactive
COc1cc2c(cc1OC)C(c1cccc(Br)c1)CC(=O)N2 (stereo unspecified)	none (no result: proCasp7 act, procasp3 activ)
FC(F)(F)c1ccc(Cl)c(NC(=S)N/N=C/c2ccccc2C(F)(F)F)c1	Hep lipid drop 51.6 | Lipid drop inh 103.8 | AML12 tox img inactive | AML12 tox conf inactive
Cc1nnsc1C(=O)NC(C)c1ccccc1 (stereo unspecified)	none
CCCCOc1ccccc1C(=O)N(Cc1ccc(C)o1)C1CCS(=O)(=O)C1 (stereo unspecified)	Hep lipid drop 64.4 | Lipid drop inh 96.9 | AML12 tox img inactive | AML12 tox conf inactive
Cn1cc(C(=O)c2ccc(Cl)cc2Cl)cc1C(=O)N/N=C(\N)COc1ccc(Cl)cc1	none
CCCOc1ccccc1C(=O)N(Cc1ccc(C)o1)C1CCS(=O)(=O)C1 (stereo unspecified)	Hep lipid drop 64.6 | Lipid drop inh 77.6 | AML12 tox img inactive | AML12 tox conf inactive
CCOc1ccc2ccccc2c1/C=N/NC(=O)CNC(=O)C(c1ccccc1)c1ccccc1	Hep lipid drop 82.1 | Lipid drop inh 91.6 | AML12 tox img inactive | AML12 tox conf inactive
O=C(NCCc1nc2ccccc2[nH]1)c1ccc(Br)o1	Hep lipid drop 51.2 | Lipid drop inh 62.5 | AML12 tox img inactive | AML12 tox conf inactive
COC(=O)C(Cc1ccccc1)NC(=O)CNC(=O)c1ccc(Br)cc1 (stereo unspecified)	none
CCOC(=O)c1ccc(S(=O)(=O)Nc2ccc(N3CCOCC3)cc2)cc1	Hep lipid drop 86.5 | Lipid drop inh 79.3 | AML12 tox img inactive | AML12 tox conf inactive
COc1ccc(-n2c(=O)c3c4c(sc3n(CC(=O)Nc3cc(C)[nH]n3)c2=O)CCC4)c(OC)c1	Hep lipid drop 51.2 | Lipid drop inh inactive | AML12 tox img inactive
COC(=O)c1ccc(NS(=O)(=O)c2ccc3c(c2)n(C)c(=O)n3C)cc1	Hep lipid drop 53.1 (no result: GRK2 inh) | Lipid drop inh inactive | AML12 tox img inactive
CC(OC(=O)c1cc(S(=O)(=O)N2CCOCC2)ccc1Br)C(=O)N1CCOCC1 (stereo unspecified)	none (no result: Hep lipid drop)
O=C1c2ccccc2S(=O)(=O)c2cc(C(=O)N3CCC(C(=O)N4CCCCC4)CC3)ccc21	none (no result: Hep lipid drop)
CCOc1ccc(NC(=O)CN(C)C(=O)c2ccc(C)c(S(=O)(=O)N3CCCCC3)c2)cc1OCC	Hep lipid drop 63.1 (no result: proCasp7 act, procasp3 activ) | Lipid drop inh 62.6 | AML12 tox img inactive | AML12 tox conf inactive
CC(=O)N1CCc2cc(S(=O)(=O)CCC(=O)NCc3ccc(F)cc3)ccc21	none
CCc1ccc(N2C(=O)Nc3ccc(Br)cc3C2(O)C(=O)NCCN(C)C)cc1 (stereo unspecified)	none
CCCOc1ccc(CNC(=O)c2ccc3nc(N4CCOCC4)sc3c2)cc1	Hep lipid drop 53.7 | Lipid drop inh 99.5 | AML12 tox img inactive | AML12 tox conf inactive
CNC(=O)c1c(N)sc2c1CCCCC2	none (no result: Hep lipid drop)
CC(C)CN(C(=O)c1cccs1)C1CCS(=O)(=O)C1 (stereo unspecified)	none (no result: VLA-4 inh, proCasp7 act, procasp3 activ, GRK2 inh, Hep lipid drop)
CCCCCn1c(CN2CCN(C)CC2)nc2c1c(=O)n(C)c(=O)n2C	none (no result: Hep lipid drop)
O=C(Cn1cnc2ccccc21)Nc1ccc2c(c1)OCCCO2	none (no result: Hep lipid drop)
S=C(NCCc1ccccc1)Nc1ccccc1Cl	none
COc1ccc(CNC(=O)c2cc(-c3ccc(OC)c(OC)c3)on2)cc1	none
COc1ccccc1C(=O)C1CCCN(C(=O)c2cnn(C(C)C)c2)C1 (stereo unspecified)	none
O=C(Cc1ccccc1)Nn1c(-c2ccccc2)nc2ccccc2c1=O	Hep lipid drop 56.9 | Lipid drop inh 64.3 | AML12 tox img inactive | AML12 tox conf inactive
COc1ccccc1NC(=S)N1CCC(c2nc3cc(C)c(C)cc3[nH]2)CC1	none (no result: Hep lipid drop)
CCOc1ccc(NS(=O)(=O)c2ccc(C(=O)N3CCCCC3)cc2)cc1	Hep lipid drop 57.3 | Lipid drop inh 87.1 | AML12 tox img inactive | AML12 tox conf inactive
CCN(C(=O)Cn1c([N+](=O)[O-])cnc1C)c1ccccc1	none
Cc1cc(C)cc(NC(=O)c2ccc(NC(=O)c3ccco3)cc2)c1	none
NC(=O)C[C@H]1NC(=O)[C@H](CCC(=O)O)NC(=O)c2cc([N+](=O)[O-])cc(I)c2NCCC[C@@H](C(N)=O)NC1=O	none
O=[N+]([O-])c1cc2c(c(CSc3nnc(Nc4ccccc4)s3)c1)OCOC2	Hep lipid drop 64.1 | Lipid drop inh 93.2 | AML12 tox img inactive | AML12 tox conf inactive
COc1ccc(Cl)cc1CNCCCSc1ncccn1	Hep lipid drop 50.2 (no result: proCasp7 act, procasp3 activ) | Lipid drop inh inactive | AML12 tox img inactive

Source: PubChem BioAssay (several laboratories)
